Screening data from PubChem BioAssay.
CHO-K1 Ca antag: nonselective inhibitor or artifact in parental CHO-K1 cells; ATP-induced calcium, Fluo-8 fluorescence; inhibition, % at 3 µM; 0.6% of 360,000 active;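 active means inhibition above a per-plate cutoff, the plate's mean sample inhibition plus 3 SD, cut at about 24% in these data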
M1 PAM parental: nonselective activator or artifact in parental CHO-K1 calcium assay; ATP EC20, Fluo-8 calcium fluorescence; 0% at ATP EC20, 100% at ATP max; activation, % at 3 µM; 0.02% of 360,000 active;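 active means activation above the run cutoff, the mean activation of all test compounds plus 3 SD, cut at about 40% in these data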;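 further: peak over basal fluorescence ratio in a 140 s read after ATP addition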
CHRM5 antagonist: CHRM5 antagonism in calcium assay | inhibition, % at 3 µM | 0.59% of 360,000 active | CHO-hM5 cells, Fluo-8 calcium fluorescence, ACh EC80;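 active means inhibition above a per-plate cutoff, the mean of that plate's test compounds plus 3 SD, cut at about 27% in these data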
Target sequence (P08912 whole entry, looked up): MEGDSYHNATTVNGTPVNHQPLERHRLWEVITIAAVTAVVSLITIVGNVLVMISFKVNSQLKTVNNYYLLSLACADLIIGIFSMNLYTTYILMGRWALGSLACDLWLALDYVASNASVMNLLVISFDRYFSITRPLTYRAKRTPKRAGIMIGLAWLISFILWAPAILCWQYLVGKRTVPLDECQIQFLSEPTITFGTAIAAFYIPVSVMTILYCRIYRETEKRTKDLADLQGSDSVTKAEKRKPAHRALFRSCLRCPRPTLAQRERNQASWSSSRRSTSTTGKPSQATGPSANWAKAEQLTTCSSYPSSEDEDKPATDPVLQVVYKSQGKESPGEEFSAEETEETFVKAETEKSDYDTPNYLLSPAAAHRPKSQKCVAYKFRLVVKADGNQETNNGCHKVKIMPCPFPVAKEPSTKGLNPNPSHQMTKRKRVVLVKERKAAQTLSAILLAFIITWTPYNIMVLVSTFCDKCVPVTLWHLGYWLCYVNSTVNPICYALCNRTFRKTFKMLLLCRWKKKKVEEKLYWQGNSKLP
CHRM5 PAM: CHRM5 positive allosteric modulation; P08912; CHO-K1 hM5, Fluo-8 calcium, ACh EC20 PAM; 0% = ACh EC20, 100% = ACh EC100; activation, % at 3 µM; 0.3% of 360,000 active;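 active means activation above the run cutoff, the mean activation of all test compounds plus 3 SD, cut at about 18% in these data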
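Probe or stimulus: acetylcholine, EC20 level; Assay system: human M5 receptor in CHO-K1 cells; Schedule: compound preincubation 140 s before EC20 acetylcholine addition; Technique: intracellular calcium via Fluo-8 fluorescence; Dosing: single-point, 3 µM nominal; Read-out basis: percent activation from peak-over-basal fluorescence ratio, scaled EC20-to-EC100 acetylcholine; Repeats: one well per compound, no replicates.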
CHRM5 agonist: agonists of human muscarinic M5 receptor (CHRM5); P08912; CHO-K1 hM5 cells, Fluo-8 calcium fluorescence; 0% DMSO wells, 100% maximal acetylcholine response; activation, % at 3 µM; 0.19% of 360,000 active; AID 624037;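 active means activation above the run's mean over test compounds plus 3 SD, cut at about 23% in these data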;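 further: signal is peak over basal fluorescence ratio across the kinetic read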
CHO-K1 Ca ag: counter-screen for M1 agonists: effect in parental CHO-K1 cells | activation, % at 3 µM | Fluo-8 calcium fluorescence; scaled to maximal ATP response, vehicle zero | 0.48% of 360,000 active | AID 602248; in the data active means activation above about 15%;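 further: untransfected CHO-K1 host cells lacking M1 receptor as counterscreen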
A number is an active result; ! = a repeat was not active. The list is not random: actives were taken first. Their share in the collection is about 1.7%.

For OC(CCN1CCCCC1)(c1ccccc1)c1ccccc1 the results were CHO-K1 Ca antag inactive, M1 PAM parental inactive, CHRM5 antagonist 98.7, CHRM5 PAM inactive, CHRM5 agonist inactive and CHO-K1 Ca ag inactive.
For CN1CCn2cnc(C(=O)Nc3ccc(Cl)cc3)c2C1=O the results were CHO-K1 Ca antag inactive, M1 PAM parental inactive, CHRM5 antagonist inactive, CHRM5 PAM inactive, CHRM5 agonist inactive and CHO-K1 Ca ag inactive.
For COc1ccc(OC(C)C(=O)N2CCCc3ccccc32)cc1 (stereo unspecified) the results were CHO-K1 Ca antag inactive, M1 PAM parental inactive, CHRM5 antagonist inactive, CHRM5 PAM inactive, CHRM5 agonist inactive and CHO-K1 Ca ag inactive.
For CCCCN1CCc2c(c3ccccc3n2Cc2ccccc2)C1 the results were CHO-K1 Ca antag inactive, M1 PAM parental inactive, CHRM5 antagonist inactive, CHRM5 PAM inactive, CHRM5 agonist inactive and CHO-K1 Ca ag inactive.
Screening COc1ccc(C(=O)C2CCCN(C(=O)CCc3ccccn3)C2)c(C)c1 (stereo unspecified) returned CHO-K1 Ca antag inactive, M1 PAM parental inactive, CHRM5 antagonist inactive, CHRM5 PAM inactive, CHRM5 agonist inactive and CHO-K1 Ca ag inactive.
Screening O=C(CSc1nnc(NC(=O)c2c(F)cccc2F)s1)Nc1ccccc1F returned CHO-K1 Ca antag inactive, M1 PAM parental inactive, CHRM5 antagonist inactive, CHRM5 PAM inactive, CHRM5 agonist inactive and CHO-K1 Ca ag inactive.
`CC1(C(=O)Nc2ccc3c(c2)OCCO3)CCN1C(=O)C1(c2ccccc2)CC1` (stereo unspecified) gave CHO-K1 Ca antag inactive, M1 PAM parental inactive, CHRM5 antagonist inactive, CHRM5 PAM inactive, CHRM5 agonist inactive and CHO-K1 Ca ag inactive.
For O=C(Nc1nnc(CCN2CCCCC2)s1)c1ccccc1 the results were CHO-K1 Ca antag inactive, M1 PAM parental inactive, CHRM5 antagonist inactive, CHRM5 PAM inactive, CHRM5 agonist inactive and CHO-K1 Ca ag inactive.
`CCOc1ccc2nc(Cl)c(CN(C(=O)c3cnccn3)C3CCCC3)cc2c1` gave CHO-K1 Ca antag inactive, M1 PAM parental inactive, CHRM5 antagonist inactive, CHRM5 PAM inactive, CHRM5 agonist inactive and CHO-K1 Ca ag inactive.
For O=C(NCc1ccco1)c1ccccc1NS(=O)(=O)c1cccs1 the results were CHO-K1 Ca antag inactive, M1 PAM parental inactive, CHRM5 antagonist inactive, CHRM5 PAM inactive, CHRM5 agonist inactive and CHO-K1 Ca ag 19.3.
Screening Cc1cc(/C=N/NC(=O)c2ccc(O)cc2)c(C)n1C1CC1 returned CHO-K1 Ca antag 28, M1 PAM parental inactive, CHRM5 antagonist inactive, CHRM5 PAM inactive, CHRM5 agonist inactive and CHO-K1 Ca ag inactive.
CCC/C(=N\NC(=O)c1ccccc1C)c1ccccc1 was read as CHO-K1 Ca antag inactive, M1 PAM parental inactive, CHRM5 antagonist inactive, CHRM5 PAM inactive, CHRM5 agonist inactive and CHO-K1 Ca ag inactive.
Screening COc1ccc(-n2nnnc2C(c2ccccc2OC(F)(F)F)N2CCN(C/C=C/c3ccccc3)CC2)cc1 (stereo unspecified) returned CHO-K1 Ca antag inactive, M1 PAM parental inactive, CHRM5 antagonist inactive, CHRM5 PAM inactive, CHRM5 agonist inactive and CHO-K1 Ca ag inactive.
CCOc1cc(S(=O)(=O)NC2CCCCCC2)ccc1F was read as CHO-K1 Ca antag inactive, M1 PAM parental inactive, CHRM5 antagonist inactive, CHRM5 PAM inactive, CHRM5 agonist inactive and CHO-K1 Ca ag inactive.
For O=S(=O)(c1ccccc1)N1CCC(O)(CSc2ccc(Cl)cc2)CC1 the results were CHO-K1 Ca antag 28.9, M1 PAM parental inactive, CHRM5 antagonist inactive, CHRM5 PAM inactive, CHRM5 agonist inactive and CHO-K1 Ca ag inactive.
COc1c2c(cc3oc(=O)ccc13)OC(C)(C)C=C2 was read as CHO-K1 Ca antag inactive, M1 PAM parental inactive, CHRM5 antagonist inactive, CHRM5 PAM inactive, CHRM5 agonist inactive and CHO-K1 Ca ag inactive.
Cc1cc(SCC(=O)O)nc2ccccc12 was read as CHO-K1 Ca antag inactive, M1 PAM parental inactive, CHRM5 antagonist inactive, CHRM5 PAM 18!, CHRM5 agonist inactive and CHO-K1 Ca ag inactive.
O=C(c1ccc(N2CCCCC2)c([N+](=O)[O-])c1)N1CCN(S(=O)(=O)c2ccccc2)CC1 was read as CHO-K1 Ca antag inactive, M1 PAM parental inactive, CHRM5 antagonist inactive, CHRM5 PAM inactive, CHRM5 agonist inactive and CHO-K1 Ca ag inactive.
Cc1ccc(NC(=O)CN2CCC(NC(=O)c3cccc(F)c3)CC2)cc1C was read as CHO-K1 Ca antag inactive, M1 PAM parental inactive, CHRM5 antagonist inactive, CHRM5 PAM inactive, CHRM5 agonist inactive and CHO-K1 Ca ag inactive.
`Cc1cc(-n2c(C)cc(C(=O)COc3ccc4ccc(=O)oc4c3)c2C)no1` gave CHO-K1 Ca antag inactive, M1 PAM parental inactive, CHRM5 antagonist inactive, CHRM5 PAM inactive, CHRM5 agonist inactive and CHO-K1 Ca ag inactive.
Screening COc1cc(NCCCCC(C)N)c2nccc(C)c2c1 (stereo unspecified) returned CHO-K1 Ca antag inactive, M1 PAM parental inactive, CHRM5 antagonist inactive, CHRM5 PAM inactive, CHRM5 agonist inactive and CHO-K1 Ca ag inactive.
`COc1ccccc1COCC(O)CNCCc1ccc(C(F)(F)F)cc1` (stereo unspecified) gave CHO-K1 Ca antag inactive, M1 PAM parental inactive, CHRM5 antagonist inactive, CHRM5 PAM inactive, CHRM5 agonist inactive and CHO-K1 Ca ag 16.0.
Screening CC1(C)Oc2ccc3ccc(=O)oc3c2/C(=C/Nc2cccc(O)c2)C1=O returned CHO-K1 Ca antag 29.4, M1 PAM parental inactive, CHRM5 antagonist inactive, CHRM5 PAM inactive, CHRM5 agonist inactive and CHO-K1 Ca ag inactive.
For CCN(CC)CC(O)CN1c2ccccc2Sc2ccccc21 (stereo unspecified) the results were CHO-K1 Ca antag inactive, M1 PAM parental inactive, CHRM5 antagonist 38.6, CHRM5 PAM inactive, CHRM5 agonist inactive and CHO-K1 Ca ag inactive.
CCN(CC)CCNC(=O)Cn1nc(-c2ccccc2)c2ccccc2c1=O was read as CHO-K1 Ca antag inactive, M1 PAM parental inactive, CHRM5 antagonist inactive, CHRM5 PAM inactive, CHRM5 agonist inactive and CHO-K1 Ca ag inactive.
For CCN1CCN(CC(=O)N2c3ccccc3Sc3ccccc32)CC1 the results were CHO-K1 Ca antag inactive, M1 PAM parental inactive, CHRM5 antagonist inactive, CHRM5 PAM inactive, CHRM5 agonist inactive and CHO-K1 Ca ag inactive.
Screening O=c1c2cc(F)ccc2sn1-c1ccccc1 returned CHO-K1 Ca antag inactive, M1 PAM parental inactive, CHRM5 antagonist inactive, CHRM5 PAM inactive, CHRM5 agonist 23.8 and CHO-K1 Ca ag 19.1.
For O=c1/c(=C/c2cccc3ccccc23)sc2ncnn12 the results were CHO-K1 Ca antag 28, M1 PAM parental inactive, CHRM5 antagonist inactive, CHRM5 PAM inactive, CHRM5 agonist inactive and CHO-K1 Ca ag inactive.
